NPY1 pot ag – NPY-Y1 receptor potentiators or agonists, primary screen, cell-based | Neuropeptide Y receptor type 1 (Homo sapiens), P25929 | NPY-Y1 expressing cells, potentiator/agonist activation | activation, % at 3.6 µM | 220,000 tested, 0.37% active | AID 1304, 2008; in the data active means activation above about 33%, passing the limit was not always enough;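 further: cells stimulated with NPY at EC10 then isoproterenol at EC100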
EP2 mod – EP2 receptor modulators, cAMP readout, primary screen, cell-based, HTRF cAMP, PGE2 stimulation. 260,000 tested, 0.83% active. Prostaglandin E2 receptor EP2 subtype (Homo sapiens), P43116. induction, % at 25 µM. AID 940, 2007. EP2-expressing cells, cAMP HTRF FRET, PGE2 co-stimulation;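 active means compounds whose cAMP rise, as percent of the full-agonist control response, exceeds 60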;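 further: rat C6 glioma line stably carrying human EP2 under a CMV promoter; the protocol text gives 20 µM as final concentration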
EP2 antag – human EP2 receptor antagonists, primary screen, TR-FRET cAMP, C6 glioma cells. Prostaglandin E2 receptor EP2 subtype (Homo sapiens), P43116. C6 glioma cells expressing human EP2; cells stimulated with saturating PGE2. inhibition, % at 25 µM. 260,000 tested, 0.52% active. AID 1422, 2008;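 active means percent inhibition above 40 after rounding to a whole number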;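 further: rat C6 glioma host cells with rolipram phosphodiesterase inhibitor present; the protocol text gives 20 µM as final concentration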
NPY-Y2 PAM-ag – NPY-Y2 potentiators or agonists, primary screen, cell-based; Neuropeptide Y receptor type 2 (Homo sapiens), P49146; cells expressing NPY-Y2, potentiator/agonist read-out; activation, % at 3.6 µM; 220,000 tested, 0.45% active; in the data active means activation above about 27%;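 further: cells stimulated with NPY near EC25 plus isoproterenol at EC100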
Target sequence (P49146 whole entry, looked up): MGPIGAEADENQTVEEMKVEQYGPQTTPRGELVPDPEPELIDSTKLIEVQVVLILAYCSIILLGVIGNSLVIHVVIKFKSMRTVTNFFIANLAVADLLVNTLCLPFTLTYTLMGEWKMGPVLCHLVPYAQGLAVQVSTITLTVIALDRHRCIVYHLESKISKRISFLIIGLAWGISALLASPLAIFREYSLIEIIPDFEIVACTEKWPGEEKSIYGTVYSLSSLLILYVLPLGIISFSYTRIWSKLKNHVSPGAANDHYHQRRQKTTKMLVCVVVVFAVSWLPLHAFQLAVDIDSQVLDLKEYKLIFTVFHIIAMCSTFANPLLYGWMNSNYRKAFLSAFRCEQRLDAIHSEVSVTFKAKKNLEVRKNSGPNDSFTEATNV
NPY Y2 blocker – NPY-Y2 receptor antagonists, primary screen, cell-based | Neuropeptide Y receptor type 2 (Homo sapiens), P49146 | NPY-Y2 expressing cells, antagonist mode | inhibition, % at 2.7 µM | 140,000 tested, 0.99% active | AID 793, 2007; in the data active means inhibition above about 17%
NPY Y1 blocker – NPY-Y1 receptor antagonists, primary screen, cell-based; Neuropeptide Y receptor type 1 (Homo sapiens), P25929; HEK293-CNG Y1 cells, membrane potential fluorescence; NPY at EC95, then isoproterenol; inhibition, % at 3.6 µM; 200,000 tested, 1% active; AID 1040, 2008;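 active means inhibition above the campaign mean inhibition of all tested compounds plus 3 SD, cut at about 20% in these data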
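Material: HEK293 cells with Y1 receptor plus CNG channel; times: compound incubation 1 h at room temperature, readout 45 min post-stimulation; signal: fluorescence, membrane potential probe; read-out basis: fluorescence ratio normalized to % inhibition between controls; benchmarks: full-block control isoproterenol-only wells, zero-block control NPY plus isoproterenol wells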
Numbers stand for hits; . = inactive; / = no result shown; ! = a repeat was not active. Only some compounds are listed: those with a hit (about 2.8% of all), similar ones and a draw of the others.

SMILES	NPY1 pot ag	EP2 mod	EP2 antag	NPY-Y2 PAM-ag	NPY Y2 blocker	NPY Y1 blocker
CC(NC(=O)CN(c1cccc(C(F)(F)F)c1)S(=O)(=O)c1ccc(Cl)c([N+](=O)[O-])c1)c1ccccc1 (centres undefined)	75	.	.	50	.	.
O=C1/C(=C/c2cccc3ccccc23)CCCc2ccccc21	.	61	/	.	.	.
CC(=O)N(C)c1ccc(NS(=O)(=O)c2cc(Cl)ccc2Cl)cc1	.	.	.	.	/	21
CCCC(=O)OCCNc1cc(SCCC(=O)OC)c2nonc2c1[N+](=O)[O-]	.	.	.	.	.	.
Cn1c(C(=O)NCC2CCCO2)cc2c(=O)n3ccccc3nc21 (centres undefined)	.	.	.	.	.	.
O=C(CSc1nnc(-c2ccc(Cl)cc2)n1Cc1ccco1)NCc1ccc2c(c1)OCO2	.	.	.	.	40.9	41.9
COc1ccccc1N(C(=O)c1snc(C(N)=O)c1N)C(C(=O)NCCC(C)C)c1ccco1 (centres undefined)	.	.	.	.	.	.
COc1cc(OC)cc(-c2nc(-c3ccc(C)nc3OC)no2)c1	/	.	.	/	/	/
N#CSC1CS(=O)(=O)C=C1Cl (centres undefined)	/	.	133	/	/	/
C=CCn1c(SCC(=O)c2cc(C)n(CCOC)c2C)nc2sc(C)c(C)c2c1=O	.	.	42.2	.	.	.
c1ccc(CNc2ncnc3sc4c(c23)CCCC4)nc1	.	.	.	.	/	.
C[N+](C)(C)CCN(Cc1cccs1)c1ccccn1	/	.	55	/	/	/
Cc1ccc(S(=O)(=O)NCCC(c2ccc(F)cc2)c2ccco2)cc1 (centres undefined)	.	.	.	.	.	.
CC(C)NC(=O)Cn1cc(C(=O)C(C)C)c2ccccc21	/	.	.	/	/	/
CCn1c(SCC(=O)Nc2cc(C)ccc2OC)nnc1-c1ccccc1	/	.	.	/	/	/
Oc1ccc(NC(=S)N=Nc2c(O)[nH]c3ccc(Br)cc23)cc1	.	.	46	.	/	.
Oc1ccc(O)cc1	/	.	109.9!	/	/	/
O=C(OCCNC(=O)c1cc2ccccc2oc1=O)c1cccnc1	.	64	.	.	.	.
COc1ccccc1N(C(=O)c1snc(C(N)=O)c1N)C(C(=O)NC1CCCC1)c1ccco1 (centres undefined)	.	/	.	.	20	27
Cc1ccn(CCCNC(=O)Cn2ncc3c4oc(C)cc4n(C(C)C)c3c2=O)n1	/	.	/	/	/	/
COc1cccc(NS(=O)(=O)CC23CCC(CC2=O)C3(C)C)c1 (centres undefined)	.	.	.	.	.	.
O=C(O)c1cccc(N=Nc2c(S(=O)(=O)O)ccc3c2C(=O)c2ccccc2C3=O)c1O	/	.	46	/	/	/
CCCC(=O)N(Cc1ccccc1)Cc1nc2sc3c(c2c(=O)[nH]1)CCCC3	/	.	.	/	/	/
CCOC(=O)c1cc(-c2ccc(N(CC)CC)cc2)no1	/	.	.	/	/	/
Cc1ccc(CN(Cc2cc3c(C)cc(C)cc3[nH]c2=O)Cc2nnnn2CC2CCCO2)cc1 (centres undefined)	/	.	.	/	/	/
SMILES	NPY1 pot ag	EP2 mod	EP2 antag	NPY-Y2 PAM-ag	NPY Y2 blocker	NPY Y1 blocker
Cn1c2ccccc2c(=O)c2c(=O)n(Cc3ccco3)c(-c3ccc(C(C)(C)C)cc3)nc21	.	65	.	.	/	/
CN(C1=C(NC(=O)c2ccccc2)C(=O)c2ccccc2C1=O)C1CCS(=O)(=O)C1 (centres undefined)	.	.	44	.	.	.
COc1cccc(CNc2cc(CSc3ccc(Cl)cc3)nc(C)n2)c1	.	.	.	.	21	21
CC12CC3CC(C)(C1)CC(CN1CCOCC1)(C3)C2	.	.	.	.	.	.
CC12CC3CC(C)(C1)CC(CN)(C3)C2	37.0	.	.	33.8	.	.
COc1ccc(OCCCC(=O)Nc2nc(C)c(C)s2)cc1	/	.	.	/	/	/
CCC(C)(C)n1nnnc1C(c1ccc(OC)c(OC)c1)N1CCN(c2cccc(OC)c2)CC1 (centres undefined)	.	.	.	.	22	24
COc1ccccc1CN(Cc1cc2cc(C)ccc2[nH]c1=O)Cc1nnnn1C1CCCC1	/	65	.	/	/	/
OCc1ccncc1.OCc1ccncc1.[Cl][Pt]([Cl])([Cl])[Cl]	/	.	69	/	/	/
COc1ccc(N2CCN(CC(=O)Nc3cccc(C(=O)O)c3)CC2)cc1	/	.	.	/	/	/
c1cncc(-c2nc(NCCCN3CCOCC3)c3c4c(sc3n2)CCC4)c1	.	.	.	.	/	.
CC(C(=O)N1CCC2(CC1)NC(=O)c1cccnc1N2C)n1ncc2ccccc2c1=O (centres undefined)	/	.	/	/	/	/
O=C(NCCO)C(c1ccccc1)c1ccccc1	.	.	.	.	.	.
Cc1cccc(OCc2nc(C#N)c(N3CC(C)CC(C)C3)o2)c1 (centres undefined)	.	.	.	.	18	56
Cc1cc(N/N=C/c2ccccc2Cl)nc(NCc2ccccc2)n1	.	.	.	.	18.6	24.7
O=C(Nc1sc(NC(=O)c2cccs2)nc1-c1cccs1)c1ccccc1	/	61	.	/	/	/
COc1ccccc1C1CN(c2ccccc2)N=C1c1cccs1 (centres undefined)	.	67.9	.	.	.	.
C=CCn1c(SC(C)C(=O)NCc2ccc3c(c2)OCO3)nnc1C1CCCCC1 (centres undefined)	.	.	.	.	20.1	27.6
COc1ccc(CNn2c(-c3cccs3)nc3ccccc3c2=O)cc1OC	.	.	.	.	/	.
COCCSc1nnc(NC(=O)c2ccc(Cl)c(Cl)c2)s1	/	.	.	/	/	/
Nc1ncnc2c1cnn2-c1ccccc1	.	/	.	.	.	.
COc1cc2c(cc1OC)C1Cc3ccc(OC)c(OC)c3CN1CC2 (centres undefined)	.	.	.	.	.	.
COc1cc(/C=C/C(=O)CC(=O)/C=C/c2ccc(O)c(OC)c2)ccc1O	.	.	74	.	.	.
CCOC(=O)C1(P(=O)(c2ccc(Cl)cc2)c2ccc(Cl)cc2)CCC1	.	.	.	.	27	28
CC(C)Oc1ccc(/C=C2\SC(N3CCN(CCC#N)CC3)=NC2=O)cc1	/	.	.	/	/	/
SMILES	NPY1 pot ag	EP2 mod	EP2 antag	NPY-Y2 PAM-ag	NPY Y2 blocker	NPY Y1 blocker
Cc1cc(NC2CCCCC2)nc(NCc2ccccc2)n1	.	.	.	.	23.8	23.0
O=S(=O)(O)c1cc(O)c2c(O)c(N=Nc3cccc4ccccc34)c(S(=O)(=O)O)cc2c1	/	.	56.6	/	/	/
COCCn1c(=O)n(CC(=O)NCc2ccc(OC)cc2)c2cccnc21	/	.	/	/	/	/
COc1cc(C2NC(C(=O)O)CS2)ccc1OCc1c(Cl)cccc1Cl (centres undefined)	/	.	.	/	/	/
N=C(N)SCCc1ccncc1	/	.	48	/	/	/
O=C(CCN1CCCCC1c1cccnc1)NCc1ccccc1 (centres undefined)	.	.	.	.	.	.
COC(=O)c1cc(C(=O)c2ccccc2)n2c(=O)/c(=C\N(C)C)sc12	.	.	.	.	/	/
CCOC(=O)CCCCC(=O)c1[nH]c(=O)[nH]c1C[n+]1ccccc1	.	.	.	.	/	.
Cc1noc(C)c1C(=O)N1CCC2(CC1)NC(=O)c1ccccc1N2	/	.	/	/	/	/
Cc1cc(C)c2cc(CN(CC3CCCO3)C(=O)c3ccccc3)c(=O)[nH]c2c1 (centres undefined)	/	.	.	/	/	/
